Measurements as given in ChEMBL document CHEMBL2057152, “Synthesis and antibacterial activity against Clostridium difficile of novel demethylvancomycin derivatives” (2012).
≈ marks a conversion by molar mass, not a printed value.

Columns and labels:
Assay type in all cases: functional
[1] = Antibacterial activity against Clostridium difficile ATCC 43255 after 16 hrs by two-fold serial dilution method; conditions: Clostridioides difficile, ATCC 43255, 16 h
In short: (§1)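 CLSI agar dilution MIC. Compounds are dissolved in 50% water in DMSO as a stock, twofold serially diluted in sterile water, then diluted 10-fold into Mueller-Hinton agar. Organisms are grown in MH broth at 35 °C for 8 h and adjusted to 0.5 McFarland. They are applied to the drug-containing plates by multipoint inoculator and incubated at 35 °C for 16 h. Vancomycin and demethylvancomycin serve as controls.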

Clostridioides difficile [2] = experiment: Antibacterial activity against Clostridium difficile ATCC 700057 after 16 hrs by two-fold serial dilution method; conditions: ATCC 700057, 16 h; in short: as §1
Clostridioides difficile [3] = experiment: Antibacterial activity against Clostridium difficile ATCC 700792 after 16 hrs by two-fold serial dilution method; conditions: ATCC 700792, 16 h; in short: as §1
Clostridioides difficile [4] = experiment: Antibacterial activity against Clostridium difficile IQCC 23903 after 16 hrs by two-fold serial dilution method; conditions: IQCC 23903, 16 h; in short: as §1
Enterococcus faecalis = experiment: Antibacterial activity against Enterococcus faecalis ATCC 700802 after 16 hrs by two-fold serial dilution method; conditions: ATCC 700802, 16 h; in short: as §1
Clostridioides difficile [5] = experiment: Ratio of MIC for vancomycin to compound MIC for Clostridium difficile ATCC 43255 after 16 hrs by two-fold serial dilution method
Clostridioides difficile [6] = experiment: Ratio of MIC for demethylvancomycin to compound MIC for Clostridium difficile ATCC 43255 after 16 hrs by two-fold serial dilution method
Clostridioides difficile [7] = experiment: Ratio of MIC for vancomycin to compound MIC for Clostridium difficile ATCC 700057 after 16 hrs by two-fold serial dilution method
Clostridioides difficile [8] = experiment: Ratio of MIC for demethylvancomycin to compound MIC for Clostridium difficile ATCC 700057 after 16 hrs by two-fold serial dilution method
Clostridioides difficile [9] = experiment: Ratio of MIC for vancomycin to compound MIC for Clostridium difficile ATCC 700792 after 16 hrs by two-fold serial dilution method
Clostridioides difficile [10] = experiment: Ratio of MIC for demethylvancomycin to compound MIC for Clostridium difficile ATCC 700792 after 16 hrs by two-fold serial dilution method
Clostridioides difficile [11] = experiment: Ratio of MIC for vancomycin to compound MIC for Clostridium difficile IQCC 23903 after 16 hrs by two-fold serial dilution method
Clostridioides difficile [12] = experiment: Ratio of MIC for demethylvancomycin to compound MIC for Clostridium difficile IQCC 23903 after 16 hrs by two-fold serial dilution method

| SMILES | MIC [1] [µg/mL] | MIC (Clostridioides difficile [2]) [µg/mL] | MIC (Clostridioides difficile [3]) [µg/mL] | MIC (Clostridioides difficile [4]) [µg/mL] | MIC (Enterococcus faecalis) [µg/mL] | Ratio (Clostridioides difficile [5]) | Ratio (Clostridioides difficile [6]) | Ratio (Clostridioides difficile [7]) | Ratio (Clostridioides difficile [8]) | Ratio (Clostridioides difficile [9]) | Ratio (Clostridioides difficile [10]) | Ratio (Clostridioides difficile [11]) | Ratio (Clostridioides difficile [12]) |
| --- | --- | --- | --- | --- | --- | --- | --- | --- | --- | --- | --- | --- | --- |
| CC(C)C[C@@H](N)C(=O)N[C@H]1C(=O)N[C@@H](CC(N)=O)C(=O)N[C@H]2C(=O)N[C@H]3C(=O)N[C@H](C(=O)N[C@H](C(=O)O)c4cc(O)cc(O)c4-c4cc3ccc4O)[C@H](O)c3ccc(c(Cl)c3)Oc3cc2cc(c3O[C@@H]2O[C@H](CO)[C@@H](O)[C@H](O)[C@H]2O[C@H]2C[C@](C)(NCc3ccc(Br)cc3)[C@H](O)[C@H](C)O2)Oc2ccc(cc2Cl)[C@H]1O | 0.25 (≈ 0.156 µM) | 0.25 (≈ 0.156 µM) | 0.25 (≈ 0.156 µM) | 0.25 (≈ 0.156 µM) | 8 (≈ 4.99 µM) | 2 | 2 | 2 | 2 | 2 | 2 | 2 | 2 |
| CC(C)C[C@@H](N)C(=O)N[C@H]1C(=O)N[C@@H](CC(N)=O)C(=O)N[C@H]2C(=O)N[C@H]3C(=O)N[C@H](C(=O)N[C@H](C(=O)O)c4cc(O)cc(O)c4-c4cc3ccc4O)[C@H](O)c3ccc(c(Cl)c3)Oc3cc2cc(c3O[C@@H]2O[C@H](CO)[C@@H](O)[C@H](O)[C@H]2O[C@H]2C[C@](C)(NCc3cccs3)[C@H](O)[C@H](C)O2)Oc2ccc(cc2Cl)[C@H]1O | 0.5 (≈ 0.326 µM) | 0.5 (≈ 0.326 µM) | 0.5 (≈ 0.326 µM) | 0.5 (≈ 0.326 µM) | 32 (≈ 20.9 µM) |  |  |  |  |  |  |  |  |
| CCCCCCCCCCCCCN[C@@]1(C)C[C@H](O[C@H]2[C@H](Oc3c4cc5cc3Oc3ccc(cc3Cl)[C@@H](O)[C@@H](NC(=O)[C@H](N)CC(C)C)C(=O)N[C@@H](CC(N)=O)C(=O)N[C@H]5C(=O)N[C@H]3C(=O)N[C@H](C(=O)N[C@H](C(=O)O)c5cc(O)cc(O)c5-c5cc3ccc5O)[C@H](O)c3ccc(c(Cl)c3)O4)O[C@H](CO)[C@@H](O)[C@@H]2O)O[C@@H](C)[C@H]1O | 1 (≈ 0.618 µM) | 2 (≈ 1.24 µM) | 2 (≈ 1.24 µM) | 1 (≈ 0.618 µM) | 4 (≈ 2.47 µM) |  |  |  |  |  |  |  |  |
| CC(C)=CCC/C(C)=C/CN[C@@]1(C)C[C@H](O[C@H]2[C@H](Oc3c4cc5cc3Oc3ccc(cc3Cl)[C@@H](O)[C@@H](NC(=O)[C@H](N)CC(C)C)C(=O)N[C@@H](CC(N)=O)C(=O)N[C@H]5C(=O)N[C@H]3C(=O)N[C@H](C(=O)N[C@H](C(=O)O)c5cc(O)cc(O)c5-c5cc3ccc5O)[C@H](O)c3ccc(c(Cl)c3)O4)O[C@H](CO)[C@@H](O)[C@@H]2O)O[C@@H](C)[C@H]1O | 0.5 (≈ 0.318 µM) | 0.5 (≈ 0.318 µM) | 0.5 (≈ 0.318 µM) | 0.5 (≈ 0.318 µM) | 16 (≈ 10.2 µM) |  |  |  |  |  |  |  |  |
| CC(C)C[C@@H](N)C(=O)N[C@H]1C(=O)N[C@@H](CC(N)=O)C(=O)N[C@H]2C(=O)N[C@H]3C(=O)N[C@H](C(=O)N[C@H](C(=O)O)c4cc(O)cc(O)c4-c4cc3ccc4O)[C@H](O)c3ccc(c(Cl)c3)Oc3cc2cc(c3O[C@@H]2O[C@H](CO)[C@@H](O)[C@H](O)[C@H]2O[C@H]2C[C@](C)(NCc3cc4ccccc4o3)[C@H](O)[C@H](C)O2)Oc2ccc(cc2Cl)[C@H]1O | 1 (≈ 0.639 µM) | 0.5 (≈ 0.319 µM) | 1 (≈ 0.639 µM) | 0.5 (≈ 0.319 µM) | 8 (≈ 5.11 µM) |  |  |  |  |  |  |  |  |
| CC(C)C[C@@H](N)C(=O)N[C@H]1C(=O)N[C@@H](CC(N)=O)C(=O)N[C@H]2C(=O)N[C@H]3C(=O)N[C@H](C(=O)N[C@H](C(=O)O)c4cc(O)cc(O)c4-c4cc3ccc4O)[C@H](O)c3ccc(c(Cl)c3)Oc3cc2cc(c3O[C@@H]2O[C@H](CO)[C@@H](O)[C@H](O)[C@H]2O[C@H]2C[C@](C)(NCC3CCCCC3)[C@H](O)[C@H](C)O2)Oc2ccc(cc2Cl)[C@H]1O | 1 (≈ 0.653 µM) | 0.5 (≈ 0.326 µM) | 1 (≈ 0.653 µM) | 0.5 (≈ 0.326 µM) | 16 (≈ 10.4 µM) |  |  |  |  |  |  |  |  |
| CC(C)CCN[C@@]1(C)C[C@H](O[C@H]2[C@H](Oc3c4cc5cc3Oc3ccc(cc3Cl)[C@@H](O)[C@@H](NC(=O)[C@H](N)CC(C)C)C(=O)N[C@@H](CC(N)=O)C(=O)N[C@H]5C(=O)N[C@H]3C(=O)N[C@H](C(=O)N[C@H](C(=O)O)c5cc(O)cc(O)c5-c5cc3ccc5O)[C@H](O)c3ccc(c(Cl)c3)O4)O[C@H](CO)[C@@H](O)[C@@H]2O)O[C@@H](C)[C@H]1O | 1 (≈ 0.664 µM) | 1 (≈ 0.664 µM) | 1 (≈ 0.664 µM) | 0.5 (≈ 0.332 µM) | 32 (≈ 21.3 µM) |  |  |  |  |  |  |  |  |
| CC(C)C[C@@H](N)C(=O)N[C@@H]1C(=O)N[C@@H](CC(N)=O)C(=O)N[C@H]2C(=O)N[C@H]3C(=O)N[C@H](C(=O)N[C@H](C(=O)O)c4cc(O)cc(O)c4-c4cc3ccc4O)[C@H](O)c3ccc(c(Cl)c3)Oc3cc2cc(c3O[C@@H]2O[C@H](CO)[C@@H](O)[C@H](O)[C@H]2O[C@H]2C[C@](C)(N)C(O)[C@H](C)O2)Oc2ccc(cc2Cl)[C@H]1O (stereo partly drawn) [DEMETHYLVANCOMYCIN] | 0.5 (≈ 0.348 µM) | 0.5 (≈ 0.348 µM) | 0.5 (≈ 0.348 µM) | 0.5 (≈ 0.348 µM) | > 32 |  |  |  |  |  |  |  |  |
| CC(C)C[C@@H](N)C(=O)N[C@H]1C(=O)N[C@@H](CC(N)=O)C(=O)N[C@H]2C(=O)N[C@H]3C(=O)N[C@H](C(=O)N[C@H](C(=O)O)c4cc(O)cc(O)c4-c4cc3ccc4O)[C@H](O)c3ccc(c(Cl)c3)Oc3cc2cc(c3O[C@@H]2O[C@H](CO)[C@@H](O)[C@H](O)[C@H]2O[C@H]2C[C@](C)(NCc3ccco3)[C@H](O)[C@H](C)O2)Oc2ccc(cc2Cl)[C@H]1O | 0.5 (≈ 0.33 µM) | 0.5 (≈ 0.33 µM) | 0.5 (≈ 0.33 µM) | 0.5 (≈ 0.33 µM) | 32 (≈ 21.1 µM) |  |  |  |  |  |  |  |  |
| CN[C@H](CC(C)C)C(=O)N[C@H]1C(=O)N[C@@H](CC(N)=O)C(=O)N[C@H]2C(=O)N[C@H]3C(=O)N[C@H](C(=O)N[C@H](C(=O)O)c4cc(O)cc(O)c4-c4cc3ccc4O)[C@H](O)c3ccc(c(Cl)c3)Oc3cc2cc(c3O[C@@H]2O[C@H](CO)[C@@H](O)[C@H](O)[C@H]2O[C@H]2C[C@](C)(N)[C@H](O)[C@H](C)O2)Oc2ccc(cc2Cl)[C@H]1O [VANCOMYCIN] | 1 (≈ 0.69 µM) | 0.5 (≈ 0.345 µM) | 1 (≈ 0.69 µM) | 0.5 (≈ 0.345 µM) | 32 (≈ 22.1 µM) |  |  |  |  |  |  |  |  |
| CCC(CC)CN[C@@]1(C)C[C@H](O[C@H]2[C@H](Oc3c4cc5cc3Oc3ccc(cc3Cl)[C@@H](O)[C@@H](NC(=O)[C@H](N)CC(C)C)C(=O)N[C@@H](CC(N)=O)C(=O)N[C@H]5C(=O)N[C@H]3C(=O)N[C@H](C(=O)N[C@H](C(=O)O)c5cc(O)cc(O)c5-c5cc3ccc5O)[C@H](O)c3ccc(c(Cl)c3)O4)O[C@H](CO)[C@@H](O)[C@@H]2O)O[C@@H](C)[C@H]1O | 2 (≈ 1.32 µM) | 2 (≈ 1.32 µM) | 2 (≈ 1.32 µM) | 2 (≈ 1.32 µM) | 32 (≈ 21.1 µM) |  |  |  |  |  |  |  |  |
| CC(C)C[C@@H](N)C(=O)N[C@H]1C(=O)N[C@@H](CC(N)=O)C(=O)N[C@H]2C(=O)N[C@H]3C(=O)N[C@H](C(=O)N[C@H](C(=O)O)c4cc(O)cc(O)c4-c4cc3ccc4O)[C@H](O)c3ccc(c(Cl)c3)Oc3cc2cc(c3O[C@@H]2O[C@H](CO)[C@@H](O)[C@H](O)[C@H]2O[C@H]2C[C@](C)(NCc3ccc(F)cc3)[C@H](O)[C@H](C)O2)Oc2ccc(cc2Cl)[C@H]1O | 0.5 (≈ 0.324 µM) | 0.5 (≈ 0.324 µM) | 0.5 (≈ 0.324 µM) | 0.5 (≈ 0.324 µM) | 16 (≈ 10.4 µM) |  |  |  |  |  |  |  |  |
| COc1ccc(CN[C@@]2(C)C[C@H](O[C@H]3[C@H](Oc4c5cc6cc4Oc4ccc(cc4Cl)[C@@H](O)[C@@H](NC(=O)[C@H](N)CC(C)C)C(=O)N[C@@H](CC(N)=O)C(=O)N[C@H]6C(=O)N[C@H]4C(=O)N[C@H](C(=O)N[C@H](C(=O)O)c6cc(O)cc(O)c6-c6cc4ccc6O)[C@H](O)c4ccc(c(Cl)c4)O5)O[C@H](CO)[C@@H](O)[C@@H]3O)O[C@@H](C)[C@H]2O)cc1 | 0.5 (≈ 0.321 µM) | 0.5 (≈ 0.321 µM) | 1 (≈ 0.643 µM) | 0.5 (≈ 0.321 µM) | 16 (≈ 10.3 µM) |  |  |  |  |  |  |  |  |
